Test results taken from publication PMC8547165 (Environmental science & technology, 2021).

Tests used:
[1] = QAC levels in human blood; type: in vivo; conditions: human serum, n = 111; for Median concentration: non-detects = 1/2 MDL
[2] = Hepatic clearance in vitro-in vivo extrapolation; design: species or system human; conditions: IVIVE
Procedure, shortened: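 Human liver microsomes (1 mg/mL) in 50 mM phosphate pH 7.4 with 3 mM MgCl2, 0.5 uM substrate, 0.5% DMSO, NADPH-generating system, 37 °C, triplicate, stopped at 0–3 h; depletion fitted mono-exponentially for CLin vitro. Unbound fraction from NSB-corrected serum ultrafiltration and 60-min blood/serum ratio. Scaled by 34 mg microsomal protein/g liver, hepatic blood flow 42.6 mL/h/g liver.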

Compound | Maximum concentration ([1]; before COVID-19 (2019)) [ng/mL] | Minimum concentration ([1]; before COVID-19 (2019)) | Median concentration ([1]; before COVID-19 (2019)) | Maximum concentration ([1]; during COVID-19 (2020)) [ng/mL] | Minimum concentration ([1]; during COVID-19 (2020)) | Median concentration ([1]; during COVID-19 (2020)) | Fold lower CLinvivo than C14- and C16-ATMACs [2]
CCCCCCCCCCCCCC[N+](C)(C)CCCCCCCCCCCCCC [C14-DDAC] | 0.522 | <MDL | <MDL | 0.795 | <MDL | <MDL | 
CCCCCCCCCC[N+](C)(C)CCCCCCCCCC [C10-DDAC] | 0.206 | <MDL | <MDL | 0.620 | <MDL | 0.089 ng/mL | 
CCCCCCCCCCCCCCCC[N+](C)(C)Cc1ccccc1 [C16-BAC] | 0.800 | <MDL | 0.080 ng/mL | 16.4 | <MDL | 0.346 ng/mL | 
CCCCCCCCCC[N+](C)(C)Cc1ccccc1 [C10-BAC] | 0.166 | <MDL | <MDL | 1.45 | <MDL | <MDL | 
CCCCCCCCCCCCCCCCCC[N+](C)(C)CCCCCCCCCCCCCCCCCC [C18-DDAC] | 5.77 | <MDL | <MDL | 5.35 | <MDL | <MDL | 
CCCCCCCCCCCCCCCC[N+](C)(C)CCCCCCCCCCCCCCCC [C16-DDAC] | 0.142 | <MDL | <MDL | 0.576 | <MDL | <MDL | 
CCCCCCCC[N+](C)(C)CCCCCCCC [C8-DDAC] | 0.447 | <MDL | <MDL | 0.219 | <MDL | <MDL | 
CCCCCCCCCCCC[N+](C)(C)C [C12-ATMAC] | 8.55 | <MDL | 0.981 ng/mL | 6.84 | <MDL | 0.612 ng/mL | 2-4 times
CCCCCCCCCCCC[N+](C)(C)Cc1ccccc1 [C12-BAC] | 1.40 | <MDL | 0.289 ng/mL | 22.1 | <MDL | 0.634 ng/mL | 
CCCCCCCCCCCCCCCCCC[N+](C)(C)C [C18-ATMAC] | 0.171 | <MDL | <MDL | 3.62 | <MDL | <MDL | 
CCCCCCCCCCCCCC[N+](C)(C)Cc1ccccc1 [C14-BAC] | 2.36 | <MDL | 0.490 ng/mL | 40.1 | <MDL | 1.14 ng/mL | 
CCCCCCCCCCCCCC[N+](C)(C)C [C14-ATMAC] | 1.86 | <MDL | 0.667 ng/mL | 3.75 | <MDL | 0.929 ng/mL | 
CCCCCCCCCCCCCCCCCC[N+](C)(C)Cc1ccccc1 [C18-BAC] | 2.14 | <MDL | <MDL | 1.41 | <MDL | 0.180 ng/mL | 
CCCCCCCC[N+](C)(C)Cc1ccccc1 [C8-BAC] | 0.196 | <MDL | <MDL | 0.433 | <MDL | 0.055 ng/mL | 
CCCCCCCCCCCCCCCC[N+](C)(C)C [C16-ATMAC] | 5.65 | <MDL | <MDL | 3.53 | <MDL | 0.966 ng/mL | 
